Test results taken from article PMC7003773 (Clinical Pharmacology in Drug Development, 2019).
Like-named read-outs stand apart in the source and are kept apart here.

Columns and labels:
[1] = cited from earlier work
[2] = test system: S. aureus; conditions: neutropenic murine thigh model; cited from earlier work
[3] = test system: serum albumin; conditions: intravenous dose; unchanged by drug concentration, renal impairment or hepatic function; cited from earlier work
[4] = Population pharmacokinetic analysis of clinical plasma concentration data; assay type: in vivo, human
How it was run: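 Plasma sampled 1, 18, 23 and 36–48 h post-infusion. Assayed by LC-MS/MS (0.5–500 µg/mL), sub-0.5 µg/mL values dropped. Modelled in NONMEM with FOCE, log-normal IIV, stepwise covariates (forward P < .01, backward P < .001) and bootstrap uncertainty. T1/2 taken from 100 000 parameter draws.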

[5] = test system: Staphylococcus aureus, Streptococcus pyogenes, Streptococcus dysgalactiae, vancomycin-susceptible Enterococcus faecalis; experiment: MIC distributions from 2017 surveillance program; assay type: cell-based; conditions: 2017 surveillance data, United States and Europe, 4 most relevant species
How it was run: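 Isolates came from the 2017 surveillance program: 70 US medical centers across 9 Census regions and 38 centers in 18 European countries. MICs were determined centrally at one reference laboratory by CLSI M07-A10 (2015) dilution methods. Isolate counts: S. aureus n = 8833, S. pyogenes n = 941, S. dysgalactiae n = 312, vancomycin-susceptible E. faecalis n = 1060. Distributions were plotted as histograms on a log MIC axis.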

[6] = final popPK model, typical value

## CN[C@H]1C(=O)N[C@@H]2Cc3ccc(cc3)Oc3cc4cc(c3O[C@@H]3O[C@H](C(=O)O)[C@@H](O)[C@H](O)[C@H]3NC(=O)CCCCCCCCC(C)C)Oc3ccc(cc3Cl)[C@@H](O)[C@@H]3NC(=O)[C@H](NC(=O)[C@@H]4NC(=O)[C@@H](NC2=O)c2cc(cc(O)c2Cl)Oc2cc1ccc2O)c1ccc(O)c(c1)-c1c(O[C@H]2O[C@H](CO)[C@@H](O)[C@H](O)[C@@H]2O)cc(O)cc1[C@@H](C(=O)NCCCN(C)C)NC3=O [dalbavancin]
[1]
  total volume of distribution (Vd): ~16 L
[1]; healthy subjects
  total drug clearance: approximately 0.04 L/h
[1]; healthy volunteers, 1000 mg intravenous dose of dalbavancin, by 42 days postdose
  fraction of dose excreted as minor metabolite: 12%
[1]; healthy volunteers, 1000 mg intravenous dose, by 42 days postdose
  fraction of dose excreted in the feces: one‐third
[1]; healthy volunteers, 1000 mg intravenous dose
  fraction of dose excreted in urine unmodified: one‐third
[1]; intravenous
  terminal half-life: > 14 days
[1]; patients
  total drug clearance: ~0.058 L/h
[2]
  2-log kill target, fAUC/MIC: 111.1
[3]
  fraction bound to serum albumin / plasma protein: approximately 93%
[4]; 3-compartment popPK model
  total volume of distribution: ~15 L
[4]; calculated from 100 000 random samples drawn from mean and covariance of estimated model parameters
  T1/2: 8.77 days
[4]; final popPK model, no IIV
  Q2, distributional clearance: 0.288 L/h
  Q3, distributional clearance: 2.11 L/h
[4]; [6]
  V1, central volume of distribution: 3.04 L
  V2: 8.78 L
  V3: 3.28 L
[5]
  rightmost histogram bar of the MIC distributions (highest MIC observed): 0.25
